From ChEMBL document CHEMBL3414545, “Fused heterocycles bearing bridgehead nitrogen as potent HIV-1 NNRTIs. Part 4: design, synthesis and biological evaluation of novel imidazo[1,2-a]pyrazines” (Eur J Med Chem, 2015)
Structures can show the parent of a compound that is named as a salt. Calls of active or inactive are those of the source. The rule behind the calls is not given here.

Assays:
[1] = Selectivity index, ratio of CC50 for mock-infected human MT4 cells to EC50 for HIV1 3B infected in human MT4 cells; format: toxicity, cell-based; settings: mock-infected and infected with HIV1 3B, read-out: Selectivity Index
Summary of the method: (§1)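 MT-4 cells resuspended at 6 × 10⁵ cells/mL, then infected with 100–300 CCID₅₀ of HIV-1 IIIB or RES056 or left mock-infected. Compound, in serial five-fold dilutions in triplicate wells, was added at the start. Viability was read by MTT after 5 days. EC₅₀ is 50% protection from viral cytopathicity, CC₅₀ is 50% viability loss in mock-infected cells, and SI is CC₅₀/EC₅₀.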

[2] = Selectivity index, ratio of CC50 for mock-infected human MT4 cells to EC50 for HIV1 RES056 expressing reverse transcriptase K103N/Y181C double mutant; format: toxicity, cell-based; settings: read-out: Selectivity Index; summary of the method: as §1
[3] = system: Human immunodeficiency virus 1; assay: Antiviral activity against HIV1 RES056 expressing reverse transcriptase K103N/Y181C double mutant infected in human MT4 cells assessed as reduction in virus-induced cytopathic effect after 5 days by MTT assay; format: functional, organism-based; settings: Human immunodeficiency virus 1, RES056, MT4, 120 h; summary of the method: as §1
[4] = system: Human immunodeficiency virus 2; assay: Antiviral activity against HIV2 strain ROD infected in human MT4 cells assessed as reduction in virus-induced cytopathic effect at subtoxic concentration; format: functional, organism-based; settings: ISOLATE ROD
Summary of the method: (§2)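 Exponentially growing MT-4 cells were pelleted and resuspended at 6 × 10⁵ cells/mL, then infected with virus stock at 100–300 CCID₅₀. Compounds were added at infection as serial five-fold dilutions in triplicate wells, with untreated infected and mock-infected controls. Viability was read spectrophotometrically by MTT five days post-infection. EC₅₀ is the concentration giving 50% protection from viral cytopathic effect.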

[5] = target: Human immunodeficiency virus type 1 reverse transcriptase (Human immunodeficiency virus 1, UniProt Q72547); assay: Inhibition of HIV1 reverse transcriptase assessed as reduction in biotin-labeled dUTP incorporation into DNA using poly(A) x oligo(dT)15 as template/primer after 1 hr by ELISA
Summary of the method: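 Wild-type HIV-1 RT was assayed with a plate-bound homopolymer poly[A]·oligo[dT]₁₅ template/primer and biotin-dUTP, following the Roche RT kit protocol. Incorporated biotin-dUTP, a measure of RT activity, was quantified by ELISA. Percentage inhibition was calculated by formula, and IC₅₀ is the concentration inhibiting biotin-dUTP incorporation by 50%.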

[6] = system: Human immunodeficiency virus 1; assay: Antiviral activity against HIV1 3B infected in human MT4 cells assessed as reduction in virus-induced cytopathic effect after 5 days by MTT assay; format: functional, organism-based; settings: Human immunodeficiency virus 1, 3B, MT4, 120 h; summary of the method: as §2

Compound | selectivity ratio [1] | selectivity ratio [2] | EC50 [3] [µM] | inhibition [4] | IC50 [5] [µM] | EC50 [6] [µM]
O=c1[nH]cnc2c1ncn2[C@H]1CC[C@@H](CO)O1 [DIDANOSINE] | > 9 | – | – | – | – | –
Cc1cccc(C)c1Oc1nc(Nc2ccc(C#N)cc2)cn2ccnc12 | 5 | < 1 | > 32 | inactive | 0.82 | 6.5
Cc1cc(C)c(Oc2nc(Nc3ccc(C#N)cc3)cn3ccnc23)c(C)c1 | 126 | < 1 | > 33 | inactive | 0.4 | 0.26
Cc1cc(C#N)cc(C)c1Oc1nc(Nc2ccc(Cl)cc2)cn2ccnc12 | < 1 | – | – | inactive | 5.5 | > 13
Cc1cc(C#N)cc(C)c1Oc1nc(Nc2ccc(CC#N)cc2)cn2ccnc12 | 15 | < 1 | > 282 | inactive | 0.17 | 19
Cc1cc(C)c(Oc2nc(Nc3ccc([N+](=O)[O-])cc3)cn3ccnc23)c(C)c1 | 25 | < 1 | > 34 | inactive | 4.7 | 1.3
Cc1cn([C@H]2C[C@H](N=[N+]=[N-])[C@@H](CO)O2)c(=O)[nH]c1=O [ZIDOVUDINE] | > 13100 | > 9150 | 0.01 | – | – | –
Cc1cccc(C)c1Oc1nc(Nc2ccc([N+](=O)[O-])cc2)cn2ccnc12 | < 1 | – | – | inactive | 334 | > 5.3
Cc1cccc(C)c1Oc1nc(Nc2ccc(CC#N)cc2)cn2ccnc12 | < 1 | < 1 | > 156 | inactive | 5.7 | > 156
N#Cc1ccc(Nc2cn3ccnc3c(Oc3c(F)cc(F)cc3F)n2)cc1 | 5 | < 1 | > 38 | inactive | 0.47 | 7.2
Cc1cc(Cl)cc(C)c1Oc1nc(Nc2ccc(C#N)cc2)cn2ccnc12 | 39 | < 1 | > 34 | inactive | 1.1 | 0.87
Cc1ccnc2c1NC(=O)c1cccnc1N2C1CC1 [NEVIRAPINE] | – | – | ≥ 7.6 | – | – | –
Cc1cc(Br)cc(C)c1Oc1nc(Nc2ccc([N+](=O)[O-])cc2)cn2ccnc12 | 7 | < 1 | > 28 | inactive | 4.1 | 4
CC(C)Nc1cccnc1N1CCN(C(=O)c2cc3cc(NS(C)(=O)=O)ccc3[nH]2)CC1 [DELAVIRDINE MESYLATE] | > 67 | 1 | > 36 | – | – | –
Cc1cc(C#N)cc(C)c1Oc1nc(Nc2ccc(C#N)cc2)nc(N)c1Br [ETRAVIRINE] | – | – | 0.02 | – | – | 0.004
Cc1cc(Cl)cc(C)c1Oc1nc(Nc2ccc([N+](=O)[O-])cc2)cn2ccnc12 | 7 | < 1 | > 33 | inactive | 1.3 | 4.6
Cc1cc(C#N)cc(C)c1Oc1nc(Nc2ccc(C#N)cc2)nc2[nH]ccc12 | – | – | – | – | – | 0.0009
Cc1cc(C)c(Oc2nc(Nc3ccc(Cl)cc3)cn3ccnc23)c(C)c1 | < 1 | < 1 | > 12 | inactive | 5.9 | > 12
Cc1cc(C#N)cc(C)c1Oc1nc(Nc2ccc([N+](=O)[O-])cc2)cn2ccnc12 | 13 | < 1 | > 29 | inactive | 14 | 2.3
Cc1cc(C)c(Oc2nc(Nc3ccc(CC#N)cc3)cn3ccnc23)c(C)c1 | 13 | < 1 | > 117 | inactive | 0.36 | 9.2
Nc1ccn([C@@H]2CS[C@H](CO)O2)c(=O)n1 [LAMIVUDINE] | > 39 | – | – | – | – | –
Cc1cc(Br)cc(C)c1Oc1nc(Nc2ccc(C#N)cc2)cn2ccnc12 | 28 | < 1 | > 28 | inactive | 0.41 | 0.98
Cc1cccc(C)c1Oc1nc(Nc2ccc(Cl)cc2)cn2ccnc12 | < 1 | < 1 | > 57 | inactive | 15 | > 57
Cc1cc(C#N)cc(C)c1Oc1nc(Nc2ccc(C#N)cc2)cn2ccnc12 | ≥ 224 | 1 | > 73 | inactive | 0.26 | 0.32
O=[N+]([O-])c1ccc(Nc2cn3ccnc3c(Oc3c(F)cc(F)cc3F)n2)cc1 | < 1 | < 1 | > 28 | inactive | 11 | > 28
